Experimental data of several laboratories.
Each line is one published result; the experiments were not run side by side.
Target: Adenosine receptor A2a (ADORA2A, Homo sapiens, UniProt P29274)
Effect on: ligand displacement
Method: radioligand

The Ki of `CNC(=O)c1csc(Nc2cccc(C)n2)n1` is reported as 7100 nM (cell membranes).
For `OC[C@@]12C[C@@H]1[C@@H](n1cnc3c(N[C@@H](C4CCC4)C4CC4)nc(I)nc31)[C@H](O)[C@@H]2O`, the Ki was 3080 nM.
`CCNC(=O)[C@H]1O[C@@H](n2cnc3c(N)nc(NN=C[C@H]4CCC=CO4)nc32)[C@H](O)[C@@H]1O` has a Ki of 3.76 nM.
`c1coc(-c2nc3cc(CN4CCCCC4)ccc3o2)c1` has a Ki of 19000 nM (cell membranes).
`CNC(=O)[C@@]12C[C@@H]1[C@@H](n1cnc3c(NCc4cccc(C#CCCCc5cn(-c6ccc(F)c(N)c6)nn5)c4)nc(Cl)nc31)[C@H](O)[C@@H]2O` gave a Ki of 2730 nM (cell membranes).
For `Nc1nc(-c2ccccc2Cl)nn1C(=O)CCc1ccccc1`, the Ki was 630 nM (cell membranes).
With `CNC(=O)[C@@]12C[C@@H]1[C@@H](n1cnc3c(NCc4cccc(C#CCCCCCc5cn(-c6ccc(F)c(N)c6)nn5)c4)nc(Cl)nc31)[C@H](O)[C@@H]2O` the Ki was 550 nM (cell membranes).
With `c1ccc2[nH]c(-c3nc4ccccc4[nH]3)nc2c1` the Ki was 140 nM (cell membranes).
For `CCCCCCN1CCCn2c1nc1c2c(=O)n(C)c(=O)n1C`, the Ki was 2070 nM (cell membranes).
`c1coc(-c2nc3cc(CCN4CCCCC4)ccc3o2)c1` gave a Ki of 7000 nM (cell membranes).
`C=CN1CCCn2c1nc1c2c(=O)n(C)c(=O)n1C` gave a Ki of over 10000 nM (cell membranes).
The Ki of `Nc1nc(I)nc2c1ncn2[C@H]1[C@H](O)[C@H](O)[C@]2(CCl)C[C@H]12` is reported as 5350 nM.
